Results gathered from unrelated publications.
Each line is one published result; the experiments were not run side by side.
SRC: Proto-oncogene tyrosine-protein kinase Src (SRC, Homo sapiens, UniProt P12931)
PLA2G5: Phospholipase A2 group V (PLA2G5, Homo sapiens, UniProt P39877)
NTRK3: NT-3 growth factor receptor (NTRK3, Homo sapiens, UniProt Q16288)
MDH2: Malate dehydrogenase, mitochondrial (MDH2, Sus scrofa, UniProt P00346)
CDK9 with cyclin T1: Cyclin-dependent kinase 9, with cyclin T1 (CDK9, Homo sapiens, UniProt P50750)
CXCR4: C-X-C chemokine receptor type 4 (CXCR4, Homo sapiens, UniProt P61073)
AKT1: RAC-alpha serine/threonine-protein kinase (AKT1, Homo sapiens, UniProt P31749)
CYP2C9: Cytochrome P450 2C9 (CYP2C9, Homo sapiens, UniProt P11712)

Cc1ccc(C(=O)Nc2ccc(Oc3cc4cnn(C)c4cc3-c3cn[nH]c3)c(F)c2)c(=O)n1-c1ccc(F)cc1
IC50 (Tyrosine-protein kinase Mer (MERTK, Homo sapiens, UniProt Q12866); cell growth or viability; ATP luminescence): 0.01 µM

O=C(O)/C=C\C(=O)Nc1ccc(S(=O)(=O)Nc2ncccn2)cc1
IC50 (Dipeptidyl peptidase 4 (DPP4, Homo sapiens, UniProt P27487); enzyme activity; inhibitor; fluorescence): 54.6 µM

Cc1cnc(-c2ccc(-c3ccc(NC(=O)Nc4c(F)cc(F)cc4F)cc3F)c3c2C(=O)NC3)[nH]1
IC50 (SRC; enzyme activity; inhibitor): 0.0004 µM

O=C(O)/C=C/c1ccc(O)c(O)c1
IC50 (PLA2G5; enzyme activity; inhibitor; Ellman): 26.8 µM

CNC(=O)c1cc2c(Oc3ccc(NC(=O)C4(C(=O)Nc5ccc(F)cc5)CC4)cc3)ccnc2cc1OC
IC50 (NTRK3; enzyme activity; inhibitor; radiometric): 0.01 µM

COc1ccc(S(=O)(=O)Nc2ccc3oc(-c4ccc(NS(=O)(=O)c5cc(F)ccc5OC)cc4)nc3c2)cc1
IC50 (MDH2; enzyme activity; inhibitor): > 62.5 µM

O=c1cc(-c2ccccc2)oc2ccc3ccccc3c12
IC50 (CDK9 with cyclin T1; enzyme activity; inhibitor; ADP detection): > 10 µM

Cc1noc(C)c1CN(C(=O)CCc1nc(Cc2ccccc2)no1)c1ccccc1
IC50 (CXCR4; β-arrestin recruitment): 200 µM

O=C(O)c1cc(O)c(O)c(O)c1
IC50 (PLA2G5; enzyme activity; inhibitor; Ellman): 9.79 µM

CCn1c(COC(=O)c2ccccc2NC(=O)c2ccco2)nc2cc(S(=O)(=O)N(C)C)ccc21
IC50 (CXCR4; β-arrestin recruitment; antagonist): 63 µM

COc1ccc(S(=O)(=O)Nc2ccc3oc(-c4ccc(NC(=O)C5CCN(C(C)=O)CC5)cc4)nc3c2)cc1
IC50 (MDH2; enzyme activity; inhibitor): > 62.5 µM

C=CC(=O)Nc1ccc(N2CCC[C@@H](Nc3ncc(Cl)c(-c4c[nH]c5ccccc45)n3)C2)c(F)c1
IC50 (CDK9 with cyclin T1; enzyme activity; inhibitor; FRET): 0.436 µM

O=S(=O)(Nc1ccc(-c2nc3cc(NS(=O)(=O)c4ccc(C(F)(F)F)cc4)ccc3o2)cc1)c1ccc(C(F)(F)F)cc1
IC50 (MDH2; enzyme activity; inhibitor): > 62.5 µM

CCS(=O)(=O)c1ncc(N(Cc2ccco2)Cc2ccco2)c(C(=O)Nc2c(C)cccc2C)n1
IC50 (CXCR4; β-arrestin recruitment; antagonist): 13 µM

CCn1ncc2c1-c1cnc(N)c(c1)O[C@H](C)c1cc(F)ccc1-c1nn(C)nc1C2
IC50 (NTRK3; enzyme activity; inhibitor): 0.19 µM

CCN(CC)CCOCCN(Cc1ccccc1)Cc1nc(Cc2ccccc2)no1
IC50 (CXCR4; β-arrestin recruitment): 398 µM

CN1CCN(c2ccc(Nc3ncc4cc(C#N)c(=O)n(C5CCCC5)c4n3)cc2)CC1
IC50 (Cyclin-dependent kinase 1, with cyclin A (CDK1, Homo sapiens, UniProt P06493); enzyme activity; inhibitor): 7.41 µM

O=c1cc(-c2ccccc2)oc2c1ccc1ccccc12
IC50 (CDK9 with cyclin T1; enzyme activity; inhibitor; ADP detection): > 100 µM

C/C(=C\C(=O)OCCCCCCCCC(=O)O)C[C@@H]1OC[C@H](C[C@@H]2O[C@H]2[C@@H](C)[C@H](C)O)[C@@H](O)[C@H]1O
IC50 (CXCR4; calcium signal; antagonist): > 100 µM

COc1ccc2c(Oc3ccc4c(C(=O)Nc5ccccc5N)cccc4c3)ccnc2c1
IC50 (AKT1; enzyme activity; inhibitor): > 0.5 µM

COc1ccc2cc3[n+](cc2c1OC)CCc1cc2c(cc1-3)OCO2
IC50 (CYP2C9; enzyme activity; inhibitor): 0.7 µM

COc1ccc(S(=O)(=O)Nc2ccc(-c3nc4cc(NS(=O)(=O)c5ccc(OC)cc5)ccc4o3)cc2)cc1
IC50 (MDH2; enzyme activity; inhibitor): > 62.5 µM

N=C(N)NCCCC[C@@H]1NC(=O)CCSSC[C@@H](C(N)=O)NC(=O)[C@@H]2CCCN2C(=O)[C@H](Cc2c[nH]c3ccccc23)NC(=O)[C@H](CC(=O)O)NC(=O)CNC1=O
IC50 (CXCR4; β-arrestin recruitment; antagonist): > 30 µM

CC(=O)c1ccc(/N=N/c2cc(/C=C/C(=O)O)ccc2O)cc1
IC50 (PLA2G5; enzyme activity; inhibitor; Ellman): 42.5 µM

COC(=O)C1CCN(C(=O)c2ccc(N(Cc3ccccc3)Cc3cnc4nc(N)nc(N)c4n3)cc2)CC1
IC50 (CYP2C9; enzyme activity; inhibitor; luciferase): 0.316 µM

O=S(=O)(Nc1ccc(-c2nc3cc(NS(=O)(=O)c4ccc(F)cc4)ccc3o2)cc1)c1ccc(F)cc1
IC50 (MDH2; enzyme activity; inhibitor): > 62.5 µM

CCS(=O)(=O)c1ncc(N(Cc2ccccc2)Cc2ccco2)c(C(=O)Nc2ccc(C)cc2)n1
IC50 (CXCR4; β-arrestin recruitment; antagonist): 25 µM

COc1ccccc1S(=O)(=O)Nc1ccc(-c2nc3cc(NS(=O)(=O)c4ccccc4OC)ccc3o2)cc1
IC50 (MDH2; enzyme activity; inhibitor): > 62.5 µM

CC(C)NCCCC[C@H](NC(=O)[C@H]1CCC(=O)N[C@@H](Cc2ccccc2)C(=O)N[C@@H](Cc2ccc(O)cc2)C(=O)N[C@@H](CCCCNC(C)C)C(=O)N[C@H](CCCNC(=N)N)C(=O)N[C@@H](Cc2ccc3ccccc3c2)C(=O)NCC(=O)N1)C(N)=O
IC50 (CXCR4; ligand displacement; radioligand): 0.0248 µM

Nc1ncnc2c1c(Cc1cccc3ccccc13)nn2CC1CCNCC1
IC50 (SRC; enzyme activity; inhibitor): > 20 µM

C[C@@H](N)COc1ccc(-c2cnc3ccc(N[C@H](C)c4cccc(F)c4)nn23)cc1
IC50 (NTRK3; enzyme activity; inhibitor): 0.0042 µM

O=C(Nc1ccn(Cc2ccc(O)cc2C(F)(F)F)n1)c1c(F)cccc1F
IC50 (Voltage-dependent T-type calcium channel subunit alpha-1H (CACNA1H, Homo sapiens, UniProt O95180); ion current; inhibitor): > 10 µM

O=S(=O)(Nc1ccc(-c2nc3cc(NS(=O)(=O)c4cccc(C(F)(F)F)c4)ccc3o2)cc1)c1cccc(C(F)(F)F)c1
IC50 (MDH2; enzyme activity; inhibitor): > 62.5 µM

O=C(O)c1cccc(SCc2cccc(Nc3ncc4c(-c5ccc(N6CCOCC6)cc5)[nH]nc4n3)c2)c1
IC50 (Cyclin-dependent kinase 1, with cyclin B (CDK1, Homo sapiens, UniProt P06493); enzyme activity; inhibitor): > 200 µM

CCc1ccc(NC(=O)c2nc(S(C)(=O)=O)ncc2N(Cc2ccccc2)Cc2ccco2)cc1
IC50 (CXCR4; β-arrestin recruitment; antagonist): 13 µM

COc1ccc(-c2nn3c(C)nnc3s2)cc1
IC50 (DNA dC->dU-editing enzyme APOBEC-3A (Homo sapiens, UniProt P31941); enzyme activity; inhibitor): > 100 µM

CCN1CCN(Cc2ccc(NC(=O)c3ccc(C)c(NC(=O)c4cncc(-c5cccs5)c4)c3)cc2C(F)(F)F)CC1
IC50 (Ephrin type-A receptor 2 (EPHA2, Homo sapiens, UniProt P29317); enzyme activity; inhibitor; ADP detection): 0.419 µM

CC(C)(C)n1nc(-c2cnc3cc(OC4CC4)ccc3c2)c(C(N)=O)c1N
IC50 (AKT1; cell-free assay): > 10 µM

NC(=O)c1ccc[n+]([C@@H]2O[C@H](COP(=O)([O-])OP(=O)(O)OC[C@H]3O[C@@H](n4cnc5c(N)ncnc54)[C@H](O)[C@@H]3O)[C@@H](O)[C@H]2O)c1
IC50 (Poly [ADP-ribose] polymerase tankyrase-1 (TNKS, Homo sapiens, UniProt O95271); enzyme activity; inhibitor): 395 µM

CC(C)(C)n1nc(-c2ccc3nc(OC4CC4)ccc3c2)c(C(N)=O)c1N
IC50 (Calcium/calmodulin-dependent protein kinase kinase 2 (CAMKK2, Homo sapiens, UniProt Q96RR4); cell-free assay): > 10 µM

COc1ccc(S(=O)(=O)Nc2ccc3oc(-c4ccc(NC(=O)c5ccc(Cl)s5)cc4)nc3c2)cc1
IC50 (MDH2; enzyme activity; inhibitor): > 62.5 µM

CC(C)=CCC/C(C)=C/Cc1ccc[n+](CC(P(=O)([O-])O)P(=O)(O)O)c1 (stereo not drawn)
IC50 (Geranylgeranyl pyrophosphate synthase (GGPS1, Homo sapiens, UniProt O95749); enzyme activity; inhibitor): 10 µM
